Variants at the floor of the assay were thinned out.
B1: tRNA (parent)
chain: GUUCCGUUGGCGUAAUGGUAACGCGUCUCCCUCCUAAGGAGAAGACUGCGGGUUCGAGUCCCGUACGGAACG

Variants of: B1
Experiment: yeast fitness relative to wild type (ratio to wild type); higher = fitter; tRNA-Arg(CCU), competitive growth, 37 C, YPD
Method in brief: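 Amplicons of the tRNA-Arg(CCU) gene were sequenced, 100-nucleotide paired-end, from the start population and from each end population of a pooled yeast competition. The competition, in six parallel replicates, lasted 24 hours in YPD at 37°C. Fitness relative to wild type was calculated from changes in genotype frequencies. Genotypes had to have ≥ 100 starting reads, and estimates < 0.5 were set to 0.5.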

| Variant | yeast fitness |
| --- | --- |
| GUUCCGUUGACGUAACGGUAACGCGUCUUCCUCCUAAGGAGAAGACUGCGGGUUCGAGUCCCGUACGGAACG | 0.599 |
| GUUCCGUUGCCGUAAUGGUUACGCGUCUCCCUCCUAAGGAGAAGACUGCGGGUUCGUGUCCCGUACGGAACG | ≤ 0.5 |
| GUUCCGUUGCCGUAAUGGUACCGCGUCUAGCUCCUAAGGCGAAGACUGCGGGUUCGAGUCCCGUACGGAACG | ≤ 0.5 |
| GUUCCGUUGCCGUAAUGGUAACGCGUCUCCCUCCUUAGGAGAAGACUGCGGGUUCGAGUCCCGUACGGAACG | 0.539 |
| GUUCCGUUGACGUAAUGGAAACGCGUCUCCCUCCUAAGGAGAACACUGCGGGUUCGAGUCCCGUACCGAACG | 0.52 |
| GUUCCGUUGCCGUAAUGGUAACGCGUCUCCCUCCUAUGGAGAAGACUGCGGGUUCGAGUCCCGUACGGAACG | ≤ 0.5 |
| GUUCCGUUGCCGUAAUGGUAACGCGUCUCCCUCCUACGGAGAAGACUGCGGGUUCGAGUCCCGUACGGAACG | 0.622 |
| GUUCCGUUGCGGUAAUGGUAACGCGUCUCCUUCCCAAGGAGAAGACUGCGGGUACGAGUCCCGUACGGAACG | ≤ 0.5 |
| GUUCCGUUGACGUAAUGGUAACGCGACUCCCUCCUAAGGAGAAGACUGCGGGUUCGAGUCCUGUACGGAACG | 0.529 |
| GUUCCGUUGCCGUAUUGGUAACGCGUCUGCCUCCUAAGGAGAAGAUUGCGCGUUCGAGUCCCGUAUGGAACG | ≤ 0.5 |
| GUUCCGUUGCCGUAAUGGUAACGCGUCUCCCUCCUAAGGAGAUGACUGCGGGUUCGAGUCCCCUAAGGAACG | ≤ 0.5 |
| GUUCCGUUGACGUAAUGGUAACGCGUCACCCUCCUAAGGAGAAGACUGCGGGUUCGAGUCCCGUACGGAACG | 0.633 |
| GUUCCGUUGCCGUAAUGGUGACGUGUCUCCCUCCUAACGAGAAGACUGCGGGUUCCAGUCCCGUAUGGAACG | ≤ 0.5 |
| GUUCCGUUGCCGUAAUGGUAAAGGGUUUCCCUCCUAAGGAGAAGACUGCGGGAUCGAGUCCCGUACGGAACG | 0.543 |
| GUUCCGUUGACGUAAUGGUAACGCGUCUCCCUCCUAAGGAGAAGACUGCGGGUUCGAGUCCCGCACGGAACG | 0.793 |
| GUUCCGUUGCCGUAAUGGUAACGCGUCUCCCUCCUCAGGAGAAGACACCGGGUGCGAGUCCCGUCCGGAACG | ≤ 0.5 |
| GUUCCGUUGCCGUCAUGGUAACGCGUCUCCCUCCUAAGGAGAAGACUGCGGGUUCGAGUCCCGUACGGAACG | 0.61 |
| GUUCCGUUGCCGUCAUGGUAACGCGUAUGCCUCCUAAGGAGAAGACUGCGGGUUCGCGUCCCGUACGGAACG | ≤ 0.5 |
| GUUCCGUUGCGGUAAUGGUAACGCGUCUCCCUCCUAAGGAGAAGACUGCGGGUUCCAGUCCCGUACGAAACG | ≤ 0.5 |

| Variant | yeast fitness |
| --- | --- |
| GUUCCGUUGCAGUAAUGGUAACGCGUCUCCUUCCUUAGGAGAAGACUGCGGGUUCCUGUCCCGUACGGAACG | 0.606 |
| GUUCCGUUGCCGUAAUGGUAACGCGUCUCCCUCCUACGGAGAUGACUGCGGGUUCGAGUCCCGUACGGAACG | ≤ 0.5 |
| GUUCCGUUGCCGUAAUGGUAACGCGUCUCCCUCCUAAGGAGGAGACUGCGGGUUCGUGUCCCGUACGGAACG | ≤ 0.5 |
| GUUCCGUUGCCGUAAUGGUACCGCGUAUCCCUCAUAAGGAGAAGACUGCGGGUUCGAGUCCCGUACGGAACG | ≤ 0.5 |
| GUUCCGUUGACGUAAAGGUAACGCGUCUCCCUCCUAAGGAGAAGACUGAAGGUUCGAGUCCCGUACGCAACG | ≤ 0.5 |
| GUUCCGUUGCGGUAAUGGUAACGCGUCUCCCUCCUAAGGAGAAGACUGCAGGUUCGAGUCCCGUCCGGAACG | ≤ 0.5 |
| GUUCCGUUGCCGUAAUGGUAAAGGGUCUCCCUCCUAAGGAGAAGACUGCGCGUUCGAGUCCUGUACGGAACG | ≤ 0.5 |
| GUUCCGUUGACGUAAUGGAAACGCGUCUCCCUCCUAAGGACAAGACUGCGGGUUCGAGUCCCGUACGGAACG | ≤ 0.5 |
| GUUCCGUUGCCGUAAUGGUAACGCGUCUCCCUCCUAAGGAGACGACCGCGGGUUUGAGUCCCGUACGGCACG | ≤ 0.5 |
| GUUCCGUUGCCGUAAUGGUAACGCGUCUCCCUCCUAAGGAGAAGCAUGCGGGUUCGAGUCCCGUAUGGAACG | 0.643 |
| GUUCCGUUGCCGUAAUGGUAACGCGUCUCCCUCCUUAGGAAAAGACUGCGGGUUCGAGUCCCGUAUGGACCG | ≤ 0.5 |
| GUUCCGUUGCCGUAAUGGUAUCCCGUCUCCCUCCUAAGGAGAAGACUGCGGGUUCAAGUCACGUGCGGAACG | 0.567 |
| GUUCCGUUGCUGUAAUGGUAACGUGUCUCCCUGCUUAGGAGAAGACUGCGGGUUCGAGUCCCGUACGGAACG | ≤ 0.5 |
| GUUCCGUUGCUGUAAUGGUAACGCGUCUCCCUCCUAAGGAGAAGACUGCGGGUUCGAGUCCCGUACAGAACG | ≤ 0.5 |
| GUUCCGUUGCCGUUAUGGAAAUGCGUCUCCCUCCUAAGGAGAAGACUGUGGGUUCGAGUCCCGUAUGGAACG | ≤ 0.5 |
| GUUCCGUUGACGUAACGGUAACGCGUCUCCCUCCUAAGGAGAAGACUGCGGGUUCGAGUCCCGUACGGAACG | 0.777 |
| GUUCCGUUGACGUAAUGGAAACGCGUCUCCCUCCUAAGGAGGAGACUGCGGGUUCGAGUCCCGAACGGAACG | 0.612 |
| GUUCCGUUGCCGUAAUGGUAACGCGUCUCCCUCCUAAGGAGACGACUGCGGGUUCGAGUCCCGUACGGAACG | 0.591 |
